Activity data for one molecule are collected here from ChEMBL document CHEMBL4017491, “Phthalazino[1,2-b]quinazolinones as p53 Activators: Cell Cycle Arrest, Apoptotic Response and Bak-Bcl-xl Complex Reorganization in Bladder Cancer Cells” (J Med Chem, 2017).

Assay [1] has as its system J82. Briefly: Cell cycle arrest in human J82 cells assessed as accumulation at G2 phase at 5 uM after 48 hrs by propidium iodide staining based FACS analysis (reference value: 10.92 %). The class given is functional. The essentials:
(§1)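 Cells treated with 1−10 μM for 48 h, trypsinized, and fixed in 70% ethanol. Stained with 50 μg/mL propidium iodide and phase distribution analyzed by flow cytometry. Mean ± SD from three independent measurements.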

The test system of assay [2] is T-24. Briefly: Cell cycle arrest in human T24 cells assessed as effect on CDK4 expression up to 10 uM after 24 hrs by Western blot analysis. The class given is functional, cell-based. The essentials: (§2)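 T24 cells, 3 × 10^5 per well, grown to 85−95% confluence, then exposed to 0−10 μM for 24 h. Whole-cell extracts in sample buffer run on SDS-polyacrylamide gels and transferred to nitrocellulose. Blots probed with primary antibodies and AP-linked anti-rabbit IgG, detected by ECL. Blots stripped and reprobed for β-actin as loading control.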
In general terms: A western blot detects proteins with antibodies after separation by electrophoresis.

Assay [3] has as its system T-24. Briefly: Downregulation of Bak protein expression in human T24 cells at 10 uM after 24 hrs by Western blot method. In kind it is functional, cell-based. The essentials: as §2
For assay [4], the system named is LNCaP. The assay is described as follows: Antiproliferative activity against human LNCAP cells harboring wild type p53 by MTT assay. In kind it is functional, cell-based. The essentials:
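Cell lines cultured in RPMI 1640 with 10% FBS. Viability read by MTT (5 mg/mL, 4 h at 37 °C), with formazan dissolved in DMSO and absorbance taken at 490 nm. Viability (%) = A490 treated / A490 control × 100. IC50 taken from dose-response curves, from three independent experiments each run in triplicate.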

The test system of assay [5] is Mus musculus. The assay is described as follows: Induction of phospho-p53 expression in BALB/C nude mouse xenografted with human T24 cells at 6 to 12 mg/kg, ip administered every 2 days for 16 days by immunoblot analysis. (In general: A xenograft is tissue or cells of one species grown in another, often human tumour cells in immunodeficient mice.)
Assay [6] relates to J82. Briefly: Cell cycle arrest in human J82 cells assessed as accumulation at S phase at 10 uM after 48 hrs by propidium iodide staining based FACS analysis (reference value: 46.79 %). In kind it is functional. The essentials: as §1
(A flow cytometer gives signals particle by particle.)

Active and inactive are the calls of the source. The calls are words filed in the database; no cut-off is given here.

Turning to `CN(C)CCNc1nn2c(=O)c3cc(Br)ccc3nc2c2ccccc12`, the values for the Activity in assay [1] and in assay [6] were 38.21% and 64.2%, respectively. Further, the outcome in assay [2] was inactive. For the same molecule, the result in assay [3], in assay [4] and in assay [5] was Active.
